The text below walks through data of ChEMBL document CHEMBL1275244, “Antimicrobial resistance among respiratory pathogens in Spain: latest data and changes over 11 years (1996-1997 to 2006-2007)” (2010).

Common to all, as to type: functional
Experiment [1] relates to Streptococcus pneumoniae. The experiment can be described thus: Antimicrobial activity against Streptococcus pneumoniae clinical isolates by broth dilution method in presence of beta-lactamase inhibitor clavulanic acid. In a few lines: (§1)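 Isolates kept frozen at −70°C in duplicate and revived by hot-loop touching. MICs by the CLSI broth microdilution method active in the year of study, with S. pneumoniae ATCC 49619 as control. Categories assigned with CLSI M100-S19 breakpoints.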

For another experiment, the system named is Streptococcus pyogenes. In words: Antimicrobial activity against Streptococcus pyogenes clinical isolates by broth dilution method in presence of beta-lactamase inhibitor clavulanic acid. In a few lines:
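S. pyogenes clinical isolates held at −70°C in duplicate and recovered by hot-loop touching. MICs by the CLSI broth microdilution method in force in the study year, interpreted per CLSI M100-S19.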
(In general: Dilution methods test growth across graded concentrations, often in twofold steps.)

Experiment [2] deals with Haemophilus influenzae. The experiment can be described thus: Antimicrobial activity against Haemophilus influenzae clinical isolates assessed as resistant isolates by broth dilution method in presence of beta-lactamase inhibitor clavulanic acid. In short, it runs like this: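 H. influenzae clinical isolates were stored at −70°C in duplicate and recovered by the hot-loop touching method without repeated thawing. MICs were determined by CLSI broth microdilution in Haemophilus test medium, following the method current in the study year. Each medium batch was checked for growth support with H. influenzae ATCC 10211. Controls were H. influenzae ATCC 49247 and ATCC 49766 and E. coli ATCC 35218. Categories were assigned per CLSI M100-S19.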

Experiment [3] deals with Haemophilus influenzae. In words: Antimicrobial activity against Haemophilus influenzae clinical isolates assessed as susceptible isolates by PK/PD technique in presence […] of beta-lactamase inhibitor clavulanic acid. Details: scale not given: the % may be the effect or the level left.
For experiment [4], the system named is Streptococcus pneumoniae. The experiment can be described thus: Antimicrobial activity against Streptococcus pneumoniae clinical isolates assessed as resistant isolates by broth dilution method in presence of beta-lactamase inhibitor clavulanic acid. In a few lines:
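S. pneumoniae clinical isolates were kept frozen at −70°C in duplicate and recovered by hot-loop touching to avoid repeated freeze-thaw. MICs were measured by CLSI broth microdilution as in force in the study year, with S. pneumoniae ATCC 49619 as control strain. Susceptibility categories were interpreted using CLSI M100-S19 breakpoints.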

The subject of experiment [5] is Streptococcus pneumoniae. The experiment can be described thus: Antimicrobial activity against Streptococcus pneumoniae clinical isolates assessed as susceptible isolates by PK/PD technique in presence of beta-lactamase inhibitor clavulanic acid.
Experiment [6] has as its system Haemophilus influenzae. In words: Antimicrobial activity against Haemophilus influenzae clinical isolates by broth dilution method in presence of beta-lactamase inhibitor clavulanic acid. In short, it runs like this: (§2)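 Clinical isolates stored in duplicate at −70°C and recovered by the hot-loop touching method. MICs by the CLSI broth microdilution method current in the study year, in Haemophilus test medium (HTM). Growth support of HTM checked with H. influenzae ATCC 10211. Controls were H. influenzae ATCC 49247 and ATCC 49766 and E. coli ATCC 35218. Susceptibility interpreted per CLSI M100-S19.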

The test system of experiment [7] is Haemophilus influenzae. In words: Antimicrobial activity against Haemophilus influenzae clinical isolates assessed as susceptible isolates by PK/PD technique in presence of beta-lactamase inhibitor clavulanic acid.
Experiment [8] relates to Streptococcus pneumoniae. The experiment can be described thus: Antimicrobial activity against Streptococcus pneumoniae clinical isolates assessed as susceptible isolates by PK/PD technique in presence of […] beta-lactamase inhibitor clavulanic acid.
Experiment [9] has as its system Haemophilus influenzae. The experiment can be described thus: Antimicrobial activity against Haemophilus influenzae clinical isolates assessed as susceptible isolates by broth dilution method in presence of beta-lactamase inhibitor clavulanic acid. In a few lines:
as §2

The subject of experiment [10] is Streptococcus pneumoniae. The experiment can be described thus: Antimicrobial activity against Streptococcus pneumoniae clinical isolates assessed as susceptible isolates by broth dilution method in presence of beta-lactamase inhibitor clavulanic acid. In short, it runs like this:
as §1

For `CC1(C)S[C@@H]2[C@H](NC(=O)[C@H](N)c3ccc(O)cc3)C(=O)N2[C@H]1C(=O)O` [AMOXICILLIN], the MIC50 in the experiment on Streptococcus pneumoniae [1] was ≤ 0.015 µg/mL; in the experiment with Streptococcus pyogenes it was ≤ 0.015 µg/mL; with Haemophilus influenzae [6] (Haemophilus influenzae), 0.25 µg/mL. For the same molecule, the MIC90 in the experiment with Streptococcus pneumoniae [1] is 1 µg/mL; in the experiment with Streptococcus pyogenes it was ≤ 0.015 µg/mL; in the experiment on Haemophilus influenzae [6], 1 µg/mL. Moreover, the Activity in the experiment on Haemophilus influenzae [2] was found to be 0.3%; in the experiment on Haemophilus influenzae [3] it was 99.7%; in the experiment with Streptococcus pneumoniae [4] it was 1.2%; in the experiment on Streptococcus pneumoniae [5], 94.8%; with Haemophilus influenzae [7], 97.5%; with Streptococcus pneumoniae [8], 98.8%. Moreover, the Activity in the experiment with Haemophilus influenzae [9] came out at 99.7%; in the experiment with Streptococcus pneumoniae [10], 94.8%.
